# Measured values from different studies.
# Compare with care: the assays were run in different laboratories.
# Target: Mitogen-activated protein kinase 14 (MAPK14, Homo sapiens, UniProt Q16539)
SMILES,assay,conditions,endpoint,result
Cc1nn(C)cc1-c1nc2c(N3CCN(Cc4ccc(Cl)cc4)CC3)c(Cl)cnc2[nH]1,"binding, competition with immobilised ligand",1 µM,remaining binding,71%
COc1cc(Cl)c(C(=O)N[C@@H](CN[C@H]2CC[C@@H](N)CC2)Cc2ccc(C#N)cc2)cc1-c1ccc(CN[C@H](C)c2ccc(C)cc2)o1,"enzyme activity, inhibitor",1 µM,remaining activity,107%
N#CC1(c2ccccn2)CCN(Cc2cc(C(=O)O)c(=O)n3ccccc23)CC1,"cell-free assay, competition with immobilised ligand",1 µM,remaining binding,100%
O=c1[nH]c2ccccc2n1C1CCN(Cc2ccc(-c3[nH]c4cc5ncnc5cc4nc3-c3ccccc3)cc2)CC1,cell-free assay,0.5 µM,remaining signal,99.7%
COc1ncccc1-c1cnn2ccc(N3CCN(C(=O)OC(C)C)CC3)nc12,"binding, competition with immobilised ligand",1 µM,remaining binding,94%
Cc1ncc(C)n2nc(/C=C/c3nc(N4CCCC4)cc(N4CCOCC4)n3)nc12,"enzyme activity, inhibitor",10 µM,inhibition,0%
O=C(Nc1cccnn1)N1CCN([C@@H]2CCOc3cc(C(F)(F)F)ccc32)CC1,"enzyme activity, inhibitor",20 µM,inhibition,-20%
C#Cc1n[nH]c2c(-c3cn(C(C)c4ccccn4)c(=O)[nH]c3=O)cc(F)cc12 (stereo not shown),"enzyme activity, inhibitor",1 µM,inhibition,-4.4%
Cn1cncc1[C@@](O)(COc1ccc(C#N)cc1-c1ccc(OC(F)(F)F)cc1)c1ccc(C#N)cc1,"cell-free assay, competition with immobilised ligand",1 µM,remaining binding,100%
CC(C)(C)c1cc(C=C(C#N)C#N)cc(Br)c1O,"enzyme activity, inhibitor",0.5 µM,remaining activity,98.3%
